Test results published in ChEMBL document CHEMBL2434844, “Synthesis, antimicrobial, antioxidant activities of novel 6-aryl-5-cyano thiouracil derivatives” (Eur J Med Chem, 2013).
≈ marks a conversion by molar mass, not a printed value. Calls of active or inactive are those of the source. No cut-off for these calls is given here.

Columns and labels:
Type in all cases: functional
[1] = test system: Aspergillus flavus; test: Antifungal activity against Aspergillus flavus ATCC 11495 at 10 mg/disc after 48 hrs by disc-diffusion method
Procedure, shortened: (§1)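 Disc diffusion per Bauer method under NCCLS conditions on nutrient agar/Mueller-Hinton agar. Compound dissolved in sterile DMSO at 10 mg/mL, filtered 0.2 µm, stored frozen at -15 °C; 10 mg/disc in DMSO applied. DMSO control. Inhibition zone diameter measured in mm after 48 h incubation at 28 °C.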

[2] = test system: Escherichia coli; test: Antibacterial activity against Escherichia coli ATCC 11775 at 10 mg/disc after 48 hrs by disc-diffusion method; procedure, shortened: as §1
[3] = test system: Aspergillus flavus; test: Antifungal activity against Aspergillus flavus ATCC 11495 after 24 hrs by microdilution technique
[4] = test system: Staphylococcus aureus; test: Antibacterial activity against Staphylococcus aureus ATCC 12600 at 10 mg/disc after 48 hrs by disc-diffusion method; procedure, shortened: as §1
[5] = test system: Bacillus cereus; test: Antibacterial activity against Bacillus cereus ATCC 14579 at 10 mg/disc after 48 hrs by disc-diffusion method; procedure, shortened: as §1
[6] = test system: Candida albicans; test: Antifungal activity against Candida albicans ATCC 26555 after 24 hrs by microdilution technique
Procedure, shortened: (§2)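 MIC by agar microdilution on Mueller-Hinton agar per NCCLS 1997. Bacteria subcultured overnight at 37 °C on MHA, Candida on SDA at 35 °C for 24-48 h, each passaged at least twice. Incubated 37 °C in humid chamber, read after 24 h.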

[7] = test system: Bacillus cereus; test: Antibacterial activity against Bacillus cereus ATCC 14579 after 24 hrs by microdilution technique; procedure, shortened: as §2
[8] = test system: Candida albicans; test: Antifungal activity against Candida albicans ATCC 26555 at 10 mg/disc after 48 hrs by disc-diffusion method; procedure, shortened: as §1
[9] = test system: Escherichia coli; test: Antibacterial activity against Escherichia coli ATCC 11775 after 24 hrs by microdilution technique; procedure, shortened: as §2
[10] = test system: Staphylococcus aureus; test: Antibacterial activity against Staphylococcus aureus ATCC 12600 after 24 hrs by microdilution technique; procedure, shortened: as §2

MIC ([3]; ATCC 11495, 24 h) [µg/mL]	MIC [6]	MIC [7]	MIC ([9]; DSM 30083 = JCM 1649)	MIC ([10]; ATCC 12600, 24 h) [µg/mL]	MIC [3]	MIC ([6]; ATCC 26555, 24 h) [µg/mL]	MIC ([7]; ATCC 14579, 24 h) [µg/mL]	MIC ([9]; DSM 30083 = JCM 1649, 24 h) [µg/mL]	MIC [10]	Compound	diameter of the inhibition zone (DIZ) [1]	diameter of the inhibition zone (DIZ) ([2]; DSM 30083 = JCM 1649)	diameter of the inhibition zone (DIZ) [4]	diameter of the inhibition zone (DIZ) [5]	diameter of the inhibition zone (DIZ) [8]	diameter of the inhibition zone (DIZ) [2] [mm]
16 (≈ 42.5 µM)	inactive	inactive	inactive	32 (≈ 85.1 µM)						N#Cc1c(-c2ccc(Br)cc2)[nH]c(=S)n2c(=O)c(=O)[nH]nc12	17 mm	inactive	13 mm	inactive	inactive	
					inactive	32 (≈ 87.9 µM)	64 (≈ 176 µM)	64 (≈ 176 µM)	inactive	N#Cc1c(-c2ccc(Br)cc2)[nH]c(=S)n2c(=S)[nH]nc12	inactive		inactive	10 mm	12 mm	11
256 (≈ 897 µM)				128 (≈ 449 µM)		128 (≈ 449 µM)	128 (≈ 449 µM)	128 (≈ 449 µM)		Cc1nc2c(C#N)c(-c3ccc(F)cc3)[nH]c(=S)n2n1	7 mm		7 mm	5 mm	8 mm	7
32 (≈ 72.7 µM)				32 (≈ 72.7 µM)		32 (≈ 72.7 µM)	32 (≈ 72.7 µM)	32 (≈ 72.7 µM)		COc1ccc(/C=N/Nc2nc(=S)[nH]c(-c3ccc(Br)cc3)c2C#N)cc1	14 mm		18 mm	16 mm	16 mm	12
32 (≈ 87.1 µM)				32 (≈ 87.1 µM)		32 (≈ 87.1 µM)	32 (≈ 87.1 µM)	32 (≈ 87.1 µM)		N#Cc1c(N/N=C/c2ccc(F)cc2)nc(=S)[nH]c1-c1ccc(F)cc1	14 mm		19 mm	16 mm	15 mm	12
256 (≈ 771 µM)				128 (≈ 385 µM)		128 (≈ 385 µM)	128 (≈ 385 µM)	128 (≈ 385 µM)		N#Cc1c(-c2ccc(Br)cc2)[nH]c(=S)n2ncnc12	7 mm		6 mm	5 mm	8 mm	7
256 (≈ 944 µM)				128 (≈ 472 µM)		128 (≈ 472 µM)	128 (≈ 472 µM)	128 (≈ 472 µM)		N#Cc1c(-c2ccc(F)cc2)[nH]c(=S)n2ncnc12	7 mm		7 mm	6 mm	8 mm	8
32 (≈ 72.8 µM)				32 (≈ 72.8 µM)		32 (≈ 72.8 µM)	32 (≈ 72.8 µM)	32 (≈ 72.8 µM)		COc1cc(-c2[nH]c(=S)nc(N/N=C/c3ccc(F)cc3)c2C#N)cc(OC)c1OC	15 mm		19 mm	17 mm	16 mm	12
	inactive	inactive	inactive		inactive				inactive	Cc1nnc2c(C#N)c(-c3ccc(Br)cc3)[nH]c(=S)n12	inactive	inactive	inactive	inactive	inactive	
	inactive			64 (≈ 199 µM)	inactive		64 (≈ 199 µM)	64 (≈ 199 µM)		N#Cc1c(NN)nc(=S)[nH]c1-c1ccc(Br)cc1	inactive		13 mm	11 mm	inactive	11
	inactive			16 (≈ 58.8 µM)	inactive		32 (≈ 118 µM)	32 (≈ 118 µM)		N#Cc1c(-c2ccc(F)cc2)[nH]c(=S)n2nnnc12	inactive		15 mm	15 mm	inactive	13
	inactive			32 (≈ 82.8 µM)	inactive		32 (≈ 82.8 µM)	32 (≈ 82.8 µM)		Cc1cc(C)n(-c2nc(=S)[nH]c(-c3ccc(Br)cc3)c2C#N)n1	inactive		12 mm	12 mm	inactive	11
16 (≈ 46.6 µM)				16 (≈ 46.6 µM)		16 (≈ 46.6 µM)	16 (≈ 46.6 µM)	16 (≈ 46.6 µM)		COc1cc(-c2[nH]c(=S)n3cnnc3c2C#N)cc(OC)c1OC	18 mm		21 mm	18 mm	17 mm	13
256 (≈ 746 µM)				128 (≈ 373 µM)		128 (≈ 373 µM)	128 (≈ 373 µM)	128 (≈ 373 µM)		COc1cc(-c2[nH]c(=S)n3ncnc3c2C#N)cc(OC)c1OC	7 mm		7 mm	5 mm	8 mm	6
256 (≈ 716 µM)				128 (≈ 358 µM)		128 (≈ 358 µM)	128 (≈ 358 µM)	128 (≈ 358 µM)		COc1cc(-c2[nH]c(=S)n3nc(C)nc3c2C#N)cc(OC)c1OC	7 mm		6 mm	6 mm	8 mm	7
					inactive	32 (≈ 85.2 µM)	64 (≈ 170 µM)	64 (≈ 170 µM)	inactive	COc1cc(-c2[nH]c(=S)n3c(=S)[nH]nc3c2C#N)cc(OC)c1OC	inactive		inactive	11 mm	12 mm	10
	inactive			32 (≈ 80.5 µM)	inactive		32 (≈ 80.5 µM)	32 (≈ 80.5 µM)		COc1cc(-c2[nH]c(=S)nc(-n3nc(C)cc3C)c2C#N)cc(OC)c1OC	inactive		11 mm	11 mm	inactive	12
32 (≈ 70.9 µM)				32 (≈ 70.9 µM)		32 (≈ 70.9 µM)	32 (≈ 70.9 µM)	32 (≈ 70.9 µM)		COc1ccc(/C=N/Nc2nc(=S)[nH]c(-c3cc(OC)c(OC)c(OC)c3)c2C#N)cc1	15 mm		17 mm	15 mm	15 mm	12
	inactive			16 (≈ 48 µM)	inactive		32 (≈ 96 µM)	32 (≈ 96 µM)		N#Cc1c(-c2ccc(Br)cc2)[nH]c(=S)n2nnnc12	inactive		14 mm	13 mm	inactive	12
	inactive			16 (≈ 46.5 µM)	inactive		32 (≈ 92.9 µM)	32 (≈ 92.9 µM)		COc1cc(-c2[nH]c(=S)n3nnnc3c2C#N)cc(OC)c1OC	inactive		14 mm	12 mm	inactive	12
16 (≈ 59 µM)				16 (≈ 59 µM)		16 (≈ 59 µM)	16 (≈ 59 µM)	16 (≈ 59 µM)		N#Cc1c(-c2ccc(F)cc2)[nH]c(=S)n2cnnc12	19 mm		22 mm	19 mm	18 mm	14
	inactive	inactive	inactive	64 (≈ 184 µM)	inactive					N#Cc1c(-c2ccc(Br)cc2)[nH]c(=S)n2c(=O)[nH]nc12	inactive	inactive	11 mm	inactive	inactive	
